Results on 8 molecules are retold here after paper PMC10798293 (Journal of Enzyme Inhibition and Medicinal Chemistry, 2024).

By Km is commonly meant the substrate concentration at which the rate is half of its maximum. Usually IC50 stands for the concentration needed to halve the response being measured. Usually Ki stands for a measure of affinity in units of concentration, obtained from inhibition or displacement. Broadly, the Kd is the equilibrium constant for the complex coming apart. A lower Kd goes with a tighter complex.

“Also recorded” adds a separate entry of the source.

The target in experiment [1] is T1, SaSDH (Staphylococcus aureus shikimate dehydrogenase) (Staphylococcus aureus, UniProt Q5HFG5).
T1 sequence (Q5HFG5 1-268): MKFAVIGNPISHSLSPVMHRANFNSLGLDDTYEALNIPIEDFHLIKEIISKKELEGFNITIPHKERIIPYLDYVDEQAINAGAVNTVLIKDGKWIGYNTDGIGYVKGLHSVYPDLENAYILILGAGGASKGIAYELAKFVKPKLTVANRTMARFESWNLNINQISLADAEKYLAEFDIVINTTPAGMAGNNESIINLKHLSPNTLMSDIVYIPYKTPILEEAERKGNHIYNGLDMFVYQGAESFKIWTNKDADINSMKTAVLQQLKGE
The experiment in a line: SaSDH enzyme inhibition. Format: biochemical. The following applies: for Mode of inhibition: with respect to SHK; for IC50: 1 mM SHK, 1.54 ng SaSDH, pH 9.0, 37 °C, 30 min.

Experiment [2] relates to S. aureus. In words: S. aureus susceptibility, micro-broth two-fold serial dilution. Format: cell-based, Staphylococcus aureus.
Experiment [3] deals with S. aureus. The experiment in a line: Growth / time-kill curves. The class given is cell-based, Staphylococcus aureus. The following applies: inhibitor at MIC: 50 μg/mL (-)-gallocatechin gallate, 250 μg/mL rhodiosin.
Experiment [4] deals with S. aureus. In words: Scanning electron microscopy of bacterial morphology. Format: cell-based, Staphylococcus aureus. The note with it: MIC and 1/2 MIC, 1.5 h.
The test system of experiment [5] is S. aureus. The experiment in a line: Cell membrane integrity, Calcein AM/PI staining. The class given is cell-based, Staphylococcus aureus. The note with it: MIC, 37 °C, 3 h.
Experiment [6] concerns the target T2, SaSDH (Staphylococcus aureus, UniProt Q5HFG5).
T2 sequence (Q5HFG5 1-268): T1 sequence (Q5HFG5 1-268)
In words: SaSDH enzyme activity and kinetic parameters for substrates. Format: biochemical. The note with it: substrate varied, co-substrate at saturation, pH 9.0, 37 °C. An outline of the steps:
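His-tagged SaSDH (pET-28a(+), E. coli BL21(DE3)pLysS, IPTG induction, Ni-NTA purified). Reverse reaction: NADP+-dependent SHK oxidation, 1.54 ng enzyme, 100 mM Tris-HCl pH 9.0, 37 °C, enzyme-started; A340 every minute for 60 min.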

The target of experiment [7] is T2, SaSDH. The experiment in a line: Isothermal titration calorimetry. Format: binding. The following applies: ITC, 100 mM Tris-HCl pH 9.0, 25 °C. (ITC needs no label: the signal is the heat of the interaction.)

Regarding Rhodiosin, the Mode of inhibition entry in experiment [1] (Lineweaver-Burke plots) is “competitive inhibition”; in experiment [1] (Lineweaver-Burke plots, listed as rhodiosin), “competitive inhibitor”. In experiment [2], the “Antibacterial activity (in words)” value is given as “antibacterial activities”. In experiment [3], the “Effect on S. aureus growth (time-kill curves)” value was “completely inhibited S.aureus growth”. The “Bacterial morphology by SEM” value in experiment [4] is “cell disintegration, cell surface fracturing and wrinkling”. The “Cell membrane integrity (PI-labeled bacteria)” value in experiment [5] is “cell membrane destruction”.
For `NC(=O)c1ccc[n+]([C@@H]2O[C@H](COP(=O)([O-])OP(=O)(O)OC[C@H]3O[C@@H](n4cnc5c(N)ncnc54)[C@H](OP(=O)(O)O)[C@@H]3O)[C@@H](O)[C@H]2O)c1` [NADP^+], in experiment [6], the Km worked out at 98.2 µM and the Vmax came out at 3.785 mM/min/µg.
With `O=C(O[C@@H]1Cc2c(O)cc(O)cc2O[C@H]1c1cc(O)c(O)c(O)c1)c1cc(O)c(O)c(O)c1` [(-)-Gallocatechin gallate], the IC50 in experiment [1] (1 mM NADP) is under 100 µM. In addition, affinity in experiment [1] (Lineweaver-Burke plots, SHK varied 0.25-4 mM) was put at a Ki of 2.47 µM. The Mode of inhibition entry in experiment [1] (Lineweaver-Burke plots) was “uncompetitive inhibition; also recorded: uncompetitive inhibitor”. The Kd in experiment [7] came to 44.6 µM. In addition, in experiment [2], the “Antibacterial activity (in words)” value is on record as “antibacterial activities”. The “Effect on S. aureus growth (time-kill curves)” value in experiment [3] is listed as “slow bacterial growth”. The “Bacterial morphology by SEM” value in experiment [4] is “cell disintegration, cell surface fracturing and wrinkling”. Besides, the “Cell membrane integrity (PI-labeled bacteria)” value in experiment [5] is on record as “cell membrane destruction”.
For the molecule `O=C(O)C1=C[C@@H](O)[C@@H](O)[C@H](O)C1` [SHK, shikimate], in experiment [6], the Km was determined as 46.1 µM and the Vmax came out at 3.362 mM/min/µg.
In experiment [1] (IC50, 1 mM NADP), `C[C@@H]1O[C@@H](OC[C@H]2O[C@@H](Oc3c(-c4ccc(OCCO)c(OCCO)c4)oc4cc(OCCO)cc(O)c4c3=O)[C@H](O)[C@@H](O)[C@@H]2O)[C@H](O)[C@H](O)[C@H]1O` [Troxerutin, reference compound] returned an IC50 of under 100 µM.
The molecule `O=C(OC[C@H]1O[C@@H](OC(=O)c2cc(O)c(O)c(O)c2)[C@H](OC(=O)c2cc(O)c(O)c(O)c2)[C@@H](OC(=O)c2cc(O)c(O)c(O)c2)[C@@H]1OC(=O)c1cc(O)c(O)c(O)c1)c1cc(O)c(O)c(O)c1` [Pentagalloylglucose] registered an IC50 in experiment [1] (IC50, 1 mM NADP) of under 100 µM. Further, the “Antibacterial activity (in words)” value in experiment [2] is “antibacterial activities”.
Consider `COc1ccc([C@@H]2CC(=O)c3c(O)cc(O[C@@H]4O[C@H](CO[C@@H]5O[C@@H](C)[C@H](O)[C@@H](O)[C@H]5O)[C@@H](O)[C@H](O)[C@H]4O)cc3O2)cc1O` [Hesperidin], for which the half-maximal inhibitory concentration (IC50) in experiment [1] (1 mM NADP) is under 100 µM.
As to `CC=C1[C@H](O[C@@H]2O[C@H](CO)[C@@H](O)[C@H](O)[C@H]2O)OC=C(C(=O)OC)[C@H]1CC(=O)OC[C@H]1O[C@@H](OCCc2ccc(O)cc2)[C@H](O)[C@@H](O)[C@@H]1O` (stereo in doubt) [Specneuzhenide], the IC50 in experiment [1] (1 mM NADP) is under 100 µM.
